Measured values gathered from unrelated publications.
Compare with care: the assays were run in different laboratories.
FGFR3: Fibroblast growth factor receptor 3 (FGFR3, Homo sapiens, UniProt P22607)
FGFR3 G697C: Fibroblast growth factor receptor 3 (FGFR3, Homo sapiens, UniProt P22607, G697C)

CC(C)(C)c1nc2c(s1)c1nc(N)ncc1c1ccc(NS(=O)(=O)c3c(F)cccc3F)c(F)c12
remaining activity (FGFR3; enzyme activity; inhibitor; radiometric; 1 µM): 91%

O=C(Nc1cnn(-c2csc(C(=O)NC3COC3)c2)c1)Nc1ccccc1Cl
remaining activity (FGFR3; enzyme activity; inhibitor; 5 µM): 97.8%

F[C@@H]1CCN(c2nccc(-c3cnn4ncccc34)n2)C1
remaining binding (FGFR3; binding; 1 µM): 100%

Cc1ccc(C(=O)Nc2ccc(CN3CCN(C)CC3)c(C(F)(F)F)c2)cc1C#Cc1cnc2cccnn12
remaining signal (FGFR3; cell-free assay; 23.5 nM): 62%

CN(c1nccc(-c2cnn3ncccc23)n1)C1CC1
remaining binding (FGFR3 G697C; binding; 1 µM): 100%

CC/C(=N\NC(=O)NCc1cccc(O)c1)c1ccc(O)c(C)c1O
inhibition (FGFR3; enzyme activity; inhibitor; 0.1 µM): 2.2%

Cc1cc(C)c(-n2ccn3nc(-c4cccnc4)cc23)cc1NC(=O)c1cc(C#N)cc(S(F)(F)(F)(F)F)c1
remaining binding (FGFR3; cell-free assay; competition with immobilised ligand; 0.1 µM): 95.6%

Nc1ncnc2occ(-c3ccc(NC(=O)Nc4cc(C(F)(F)F)ccc4F)cc3)c12
remaining signal (FGFR3 G697C; cell-free assay; 20 µM): 1.1%

CC(C)(O)[C@H]1CC[C@H](Nc2ccc3ncc(-c4cccc(C(F)(F)F)c4)n3n2)CC1
remaining activity (FGFR3; enzyme activity; inhibitor; 1 µM): 102%

CSc1nc(C)c(-c2ccnc(Nc3ccc(N4CCOCC4)cc3)c2)[nH]1
inhibition (FGFR3; cell-free assay; inhibitor; 10 µM): 70.4%

O=C(CSc1nc2nccnc2c(=O)n1CCc1ccccc1)Nc1nccs1
inhibition (FGFR3; enzyme activity; inhibitor; 10 µM): 8%

CC(C)CC(=O)N1CCc2nc(-c3ccc(Br)cc3)nc(N(C)Cc3ccccc3)c2C1
remaining binding (FGFR3; cell-free assay; competition with immobilised ligand; 0.1 µM): 100%

COc1cc(Cl)c(C(=O)N[C@@H](CN[C@H]2CC[C@@H](N)CC2)Cc2ccc(C#N)cc2)cc1-c1ccc(CN[C@H](C)c2ccc(C)cc2)o1
remaining activity (FGFR3; enzyme activity; inhibitor; 1 µM): 85%

CNC(=O)Nc1ccc2c(c1)[C@@]1(CC2)OC(=O)N(CC(=O)N(Cc2ccc(F)cc2)[C@@H](C)C(F)(F)F)C1=O
remaining binding (FGFR3; cell-free assay; competition with immobilised ligand; 1 µM): 92%

CN(C)c1nccc(-c2cnc3ncccn23)n1
remaining binding (FGFR3; binding; 1 µM): 100%

CNC(=O)c1cc(Oc2ccc(NC(=O)Nc3ccc(Cl)c(C(F)(F)F)c3)cc2)ccn1
inhibition (FGFR3; enzyme activity; inhibitor; 0.3 µM): 32%

O=C1Nc2ccc(Cl)cc2C1=Cc1cc(Cl)c(O)c(Cl)c1
remaining signal (FGFR3; cell-free assay; 0.5 µM): 94%

CCN(CC)c1ccc(C2=NNC(=O)CC2C)cc1[N+](=O)[O-] (centres unmarked)
remaining activity (FGFR3; enzyme activity; inhibitor; 10 µM): 93%

C=CC(=O)Nc1cc(Nc2nccc(Nc3cc(Cl)c(F)cc3C(C)(C)O)n2)c(OC)cc1N1CC[C@@H](N(C)C)C1
inhibition (FGFR3; enzyme activity; inhibitor; 1 µM): 4%

CCCOc1ccc(OC)c(F)c1C(=O)c1ccc(C(=O)N[C@@H]2CNC[C@H]2NC(=O)c2ccc3[nH]ncc3c2)cc1
remaining activity (FGFR3; enzyme activity; inhibitor; 10 µM): 47%

Cc1ccc(Nc2nccc(N(C)c3ccc4c(C)n(C)nc4c3)n2)cc1S(N)(=O)=O
inhibition (FGFR3; enzyme activity; inhibitor; 0.3 µM): 66%

CNCc1ccc(-c2cc(-c3nc(-c4ccc(S(=O)(=O)C(C)C)cc4)cnc3N)on2)cc1
inhibition (FGFR3; enzyme activity; inhibitor; 2 µM): 10%

COc1cc2ncnc(Nc3ccc(Oc4ccccc4)c(C)c3C)c2cc1OC
inhibition (FGFR3; enzyme activity; inhibitor; 1 µM): -2%

CNc1cccc2cc(C(=O)Nc3ccc(C(=O)O)cc3)c(=O)[nH]c12
inhibition (FGFR3; enzyme activity; inhibitor; 10 µM): -1.1%

C[C@@H]1CCN(c2nccc(-c3cnn4ncccc34)n2)C1
remaining binding (FGFR3 G697C; binding; 1 µM): 100%

CCOCCn1cc(C(=O)Nc2ccc(-n3nc(-c4cccnc4)cc3C(F)(F)F)cn2)ccc1=O
remaining binding (FGFR3; cell-free assay; competition with immobilised ligand; 1 µM): 84%

COc1cc2ncnc(Nc3ccc(F)c(Cl)c3)c2cc1OCCCN1CCOCC1
remaining signal (FGFR3; cell-free assay; 0.5 µM): 79.3%

Cc1c(NC(=O)c2cc(C(N)=O)nc3cc(F)ccc23)c(C(F)(F)F)nn1Cc1ccc(C(C)(C)C)cc1
remaining binding (FGFR3; cell-free assay; competition with immobilised ligand; 1 µM): 92%

COc1cc2ncnc(Nc3ccc(Oc4ccccc4)cc3C)c2cc1OC
inhibition (FGFR3; enzyme activity; inhibitor; 1 µM): 5%

CN(C)c1ncnc(-c2ccc3nc(Nc4cc(CN5CCN(C(=O)CC(F)(F)F)CC5)ccn4)[nH]c3c2)c1Cl
remaining binding (FGFR3; cell-free assay; competition with immobilised ligand; 1 µM): 100%

COc1ccc(COc2ccc(Cc3cnc(N)nc3N)cc2OC)cc1
remaining signal (FGFR3; cell-free assay; 0.5 µM): 105%

COc1cc(-c2cn(C3CCc4c(F)cccc4N(CC(F)(F)F)C3=O)nn2)ccc1-n1cnc(C)c1 (centres unmarked)
remaining binding (FGFR3; cell-free assay; competition with immobilised ligand; 1 µM): 100%

N[C@H]1CCN(c2nccc(-c3cnn4ncccc34)n2)C1
remaining binding (FGFR3 G697C; binding; 1 µM): 100%

C[C@@H]1CN(c2cc(-c3n[nH]c4ccc(OC5(C)CC5)cc34)ncn2)C[C@H](C)O1
remaining binding (FGFR3 G697C; cell-free assay; competition with immobilised ligand; 0.1 µM): 86%

Cc1cnn2ncc(-c3ccnc(N(C)C)n3)c2c1
remaining binding (FGFR3 G697C; binding; 1 µM): 82%
